OX1R antag-1: antagonists of human orexin 1 receptor; inhibition, % at 5 µM; O43613; hit rate 0.43% among 330,000; AID 434989; CHO/OX1R cells, Fluo-8 calcium fluorescence, orexin A;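 active means inhibition above its plate's threshold, mean inhibition of all tested compounds on the plate plus 3 SD, cut at about 37% in these data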;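 further: 0% = orexin A challenge wells and 100% = SB-334867-A antagonist wells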
GPR7 antag: antagonists of human GPR7 (neuropeptides B/W receptor 1). GPR7-expressing cells, fluorescence antagonist assay. inhibition, % at 4.4 µM. AID 1861. hit rate 1.1% among 290,000. P48145; in the data active means inhibition above about 16%, passing the limit was not always enough;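 further: cells stimulated with the agonist NPW; 0% = agonist with vehicle and 100% = vehicle without agonist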
Target sequence (P48145 whole entry, looked up): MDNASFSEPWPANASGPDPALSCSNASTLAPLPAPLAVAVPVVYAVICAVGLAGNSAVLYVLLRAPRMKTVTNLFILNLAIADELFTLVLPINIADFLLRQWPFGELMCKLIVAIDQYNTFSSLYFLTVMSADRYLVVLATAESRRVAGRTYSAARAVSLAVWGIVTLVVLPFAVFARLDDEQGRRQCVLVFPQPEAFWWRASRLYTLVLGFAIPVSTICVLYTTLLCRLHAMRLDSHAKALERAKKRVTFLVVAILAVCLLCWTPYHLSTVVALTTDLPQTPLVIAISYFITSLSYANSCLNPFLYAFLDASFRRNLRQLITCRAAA
CHO parental Ca: counter-screen: ATP calcium response change in parental CHO cells; inhibition, % at 5.6 µM; hit rate 0.63% among 330,000; parental CHO-K1, ATP-induced calcium, Fluo-8 fluorescence;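 active means inhibition above that plate's mean sample inhibition plus 3 SD, cut at about 26% in these data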;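 further: 0% = ATP-challenged DMSO wells and 100% = DMSO wells without ATP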
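test system = CHO parental line | reagent = ATP stimulus | measured by = intracellular calcium via Fluo-8 no-wash fluorescent dye | control set = ATP and no-ATP DMSO wells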
OX1R antag-2: blocks the human orexin 1 receptor | OX1R-expressing cells, FRET antagonist read-out | inhibition, % at 6.6 µM | hit rate 1.8% among 330,000; in the data active means inhibition mostly above about 38%, no sharp cut-off; inactive means mostly below about 40%;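 further: 0% = agonist challenge alone and 100% = reference antagonist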
GalR3 antag: blocks the human galanin receptor 3; O60755; HEK293 GalR3-CNG cAMP membrane potential fluorescence; galR3 body fused to GalR1 C-terminus; inhibition, % at 3 µM; hit rate 0.44% among 360,000; AID 651719;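 active means inhibition above the screen-wide average plus 3 SD, cut at about 13% in these data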;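 further: forskolin and galanin both at EC90 stimulate the cells; cAMP rise reported by CNG channel membrane potential dye signal; 0% = forskolin plus galanin with DMSO and 100% = forskolin alone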
Target sequence (O60755 1-299 limits assumed): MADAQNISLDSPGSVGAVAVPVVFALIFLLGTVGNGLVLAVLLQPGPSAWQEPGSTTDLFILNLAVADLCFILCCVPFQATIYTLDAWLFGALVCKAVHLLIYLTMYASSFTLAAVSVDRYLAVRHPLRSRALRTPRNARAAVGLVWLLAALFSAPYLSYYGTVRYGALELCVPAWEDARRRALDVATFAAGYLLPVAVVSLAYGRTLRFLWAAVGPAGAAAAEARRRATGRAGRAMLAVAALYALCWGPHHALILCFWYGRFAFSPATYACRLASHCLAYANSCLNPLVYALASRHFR
GPR7 antag conf: human GPR7 antagonism, confirmation assay. inhibition, % at 4.4 µM. shares compounds with GPR7 antag. hit rate 52% among 2,400. GPR7-expressing cells, calcium fluorescence antagonist mode; in the data active means inhibition above about 24%;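 further: stimulated with the GPR7 agonist NPW; 0% = agonist plus vehicle and 100% = vehicle alone without agonist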
MCHR1 antagonist: MCHR1 (human) antagonism in GPR7 counter-screen; MCHR1-expressing cells, fluorescence antagonist assay; hit rate 62% among 2,400; inhibition, % at 4.4 µM; shares compounds with GPR7 antag; in the data active means inhibition above about 22%;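 further: 0% = vehicle with agonist and 100% = vehicle without agonist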
* marks the source's active call; other numbers are inactive results; nt = not tested or not shown. Compounds with a hit are over-represented: about 3.1% of the library has one in this group of screens.

SMILES | OX1R antag-1 | GPR7 antag | CHO parental Ca | OX1R antag-2 | GalR3 antag | GPR7 antag conf | MCHR1 antagonist
CN(CC(=O)Nc1ccccc1Cl)C(=O)c1cccc(S(=O)(=O)N2CCN(c3ccc(F)cc3)CC2)c1 | 6 | 31* | 19 | 17 | -7 | 24* | 53*
COc1ccc(-n2ccnc(SCC(=O)NC3CCCCC3)c2=O)cc1 | -10 | 4 | -4 | 21 | nt | nt | nt
COc1ccc(C(CCNCc2ccc(F)cc2)c2ccc(F)cc2)cc1 (stereo unspecified) | 1 | 39* | -9 | 21 | -6 | 50* | 77*
COc1ccccc1N1CCN(C(=O)COc2ccc(Cl)cc2Br)CC1 | -17 | 28* | -15 | 22 | -6 | 48* | 47*
COc1cccc2sc(N(CCCN(C)C)C(=O)c3ccc(S(=O)(=O)N4CCCc5ccccc54)cc3)nc12 | -7 | 35* | 0 | 13 | -11 | 50* | 41*
CCCCNC1c2ccccc2C(=O)N1Cc1ccccc1 (stereo unspecified) | -11 | 28* | -11 | -6 | -12 | 18 | 9
O=C(c1ccc(COc2ccccc2Br)cc1)N1CCCCC1 | -17 | 25* | 21 | 15 | 1 | 36* | 44*
O=C(CSc1nnc(-c2ccc(C(F)(F)F)cn2)s1)c1ccc(Cl)cc1 | 19 | -4 | -4 | 0 | 1 | nt | nt
Cc1nc(C)c(C(=O)Nc2ccccc2)s1 | -13 | 22* | -5 | 19 | -1 | 3 | -5
C[C@@H]1CN([C@H](C)CO)C(=O)Cc2cc(NC(=O)Nc3ccccc3)ccc2O[C@@H]1CN(C)Cc1ccc2c(c1)OCO2 | -19 | nt | -21 | 3 | nt | nt | nt
COc1ccc(-c2noc(CN3CCCCC3c3nccn3C)n2)cc1 (stereo unspecified) | -13 | 41* | -23 | 11 | -7 | 35* | 20
Cc1c(C(=O)N2CCC(Cc3ccccc3)CC2)sc2ncnc(N3CCC(C)CC3)c12 | -32 | -13 | -12 | 6 | 0 | nt | nt
O=C(COC(=O)c1ccc(Cl)c(S(=O)(=O)N2CCOCC2)c1)NCc1ccco1 | -9 | nt | 10 | 3 | -2 | nt | nt
CCOc1cc(N2CCOCC2)c(OCC)cc1NC(=O)COc1ncnc2ccccc12 | -13 | -5 | -18 | 2 | -4 | nt | nt
O=C(Cc1cccs1)N(Cc1cccs1)C1(C(=O)NC2CCCC2)CCCCC1 | -6 | 47* | -7 | 16 | -8 | 37* | 51*
CN1C(=O)C(O)(CC(=O)/C=C/C=C/c2ccccc2)c2ccccc21 (stereo unspecified) | 6 | 23* | 0 | 5 | -3 | -16 | 10
O=C(CC1SC(N2CCCC2)=NC1=O)Nc1ccc(C(=O)NCc2ccc(F)cc2)cc1 (stereo unspecified) | nt | nt | nt | nt | 0 | nt | nt
O=C(N/N=C/c1c[nH]c2ccccc12)c1cc(Cl)ccc1O | -6 | 36* | 2 | 22 | -12 | 10 | 27*
Cc1cccc(N2CCN(CC(=O)Nc3nccs3)CC2)c1C | -25 | 36* | -24 | 30 | -4 | 34* | 36*
CC(C)c1ccc2oc(=O)cc(CN3CCOCC3)c2c1 | -9 | 1 | -6 | 6 | 4 | nt | nt
CN(C)S(=O)(=O)c1ccc(N2CCCC2)c(C(=O)NC(c2ccccc2)c2ccccc2)c1 | -19 | 25* | -14 | 28 | -6 | 32* | 22*
Cc1ccc2c(c1)c1c(n2CC(O)Cn2ccnc2C)C(=O)CCC1 (stereo unspecified) | -21 | 3 | -13 | 28 | -3 | nt | nt
COc1cc(C2Nc3ccc4ncccc4c3C3=C2C(=O)CC(C)(C)C3)cc(OC)c1O (stereo unspecified) | -14 | -7 | -14 | 20 | -7 | nt | nt
COc1ccc(C)cc1/C=C/C(=O)N1CCN(S(=O)(=O)c2cccs2)CC1 | nt | nt | nt | nt | -8 | nt | nt
NS(=O)(=O)c1ccc(CNC(=O)CSc2nc3ccc(Cl)cc3[nH]2)cc1 | -3 | -16 | -4 | 9 | -9 | nt | nt
SMILES | OX1R antag-1 | GPR7 antag | CHO parental Ca | OX1R antag-2 | GalR3 antag | GPR7 antag conf | MCHR1 antagonist
COCCN(C(=O)CSc1nc2ccc(C)cc2[nH]1)c1c(N)n(Cc2ccccc2)c(=O)[nH]c1=O | 12 | -7 | -17 | 22 | -2 | nt | nt
COc1ccccc1NS(=O)(=O)c1cc(NC(=O)c2ccc3c(c2)OCCO3)ccc1C | -9 | 27* | -14 | 14 | -4 | 2 | 63*
CCOC(=O)N1CCN(S(=O)(=O)c2ccc(C(=O)N(CCN(C)C)c3nc4ccc(CC)cc4s3)cc2)CC1 | -28 | -2 | -10 | 12 | -3 | nt | nt
O=C(O)c1oc2ccccc2c1CSc1ccccn1 | -10 | -11 | -4 | 19 | 2 | nt | nt
CCCCCCC(C)NC(=S)Nc1cc(S(=O)(=O)N(C)C)ccc1C (stereo unspecified) | 8 | -1 | -5 | 11 | -1 | nt | nt
O=C1CCC(C(=O)N(Cc2ccco2)C2(C(=O)NC3CCCC3)CCCCC2)N1 (stereo unspecified) | -9 | 28* | -10 | 1 | nt | 22 | 17
CC(=O)OC[C@]12CC[C@H]3[C@@](C)(CC[C@H]4C(C)(C)CCC[C@]34C)[C@@H]1C[C@@H](C1=CC(=O)O[C@@H]1OC(C)=O)O2 | -12 | nt | 2 | 7 | nt | nt | nt
COc1ccc(S(=O)(=O)N(C)C[C@H]2Oc3ccc(NS(=O)(=O)c4cccs4)cc3C(=O)N([C@H](C)CO)C[C@@H]2C)cc1 | nt | nt | nt | nt | -5 | nt | nt
CNCCCOc1ccc(Cl)cc1C(C)(C)C | 2 | 25* | -2 | 11 | -10 | 41* | 48*
CCOn1c(=O)c(-c2ccccc2)[n+]([O-])c2ccccc21 | -27 | 8 | 1 | 25 | -10 | nt | nt
CN(C)CCCN(C(=O)/C=C/c1cccs1)c1nc2ccc(F)cc2s1 | -21 | 29* | 4 | 2 | -9 | 45* | 28*
O=C(O)C1(P(=O)(c2ccc(Cl)cc2)c2ccc(Cl)cc2)CC1 | 4 | -4 | -1 | -3 | 0 | nt | nt
Cc1ccccc1NC(=O)CN(C)S(=O)(=O)c1ccc(-c2ccc(=O)[nH]n2)s1 | -18 | 11 | -12 | 12 | 7 | nt | nt
O=C(Oc1cccc(NC(=O)c2ccccc2Cl)c1)c1ccc([N+](=O)[O-])cc1 | -11 | 35* | 3 | 36 | -7 | 43* | 56*
O=C(NCCN1CCOCC1)c1ccncc1 | 1 | -9 | 2 | 4 | -1 | nt | nt
COc1ccc(-n2c(=S)[nH]c3cc(C(=O)NCc4ccccc4OC)ccc3c2=O)c(OC)c1 | 8 | 26* | 2 | 9 | -2 | 38* | 39*
CCn1c(CNC(=O)C2CCCCC2)cc2cc(C)ccc21 | nt | 28* | nt | nt | -9 | -11 | -2

High-throughput results as filed in PubChem.
